Data from ChEMBL document CHEMBL5696442, “Discovery of type II inhibitors of TGFβ-activated kinase 1 (TAK1) and mitogen-activated protein kinase kinase kinase kinase 2 (MAP4K2)” (J Med Chem, 2015).

Legend:
[1] = biological target: T1, Mitogen-activated protein kinase 14 (Homo sapiens, UniProt Q16539); assay: Inhibition of p38 alpha in human Huh-7 cell lysate at 1 uM by KiNativ Profiling analysis relative to control; format: subcellular
[2] = biological target: Tyrosine-protein kinase Fes/Fps (Homo sapiens, UniProt P07332); assay: Inhibition of FES Lys1 labeling site in human Huh-7 cell lysate at 1 uM by KiNativ Profiling analysis relative to control; format: subcellular
[3] = biological target: Cyclin-dependent kinase 1 (Homo sapiens) (UniProt P06493); assay: Inhibition of CDC2 Lys2 labeling site harbouring VLHRDLKPQNLLIDDKGTIK in human A-375 cells at 0.05 uM by KiNativ Profiling analysis relative to control; format: cell-based
Sequence of Cyclin-dependent kinase 1 (Homo sapiens) (P06493 whole entry, looked up): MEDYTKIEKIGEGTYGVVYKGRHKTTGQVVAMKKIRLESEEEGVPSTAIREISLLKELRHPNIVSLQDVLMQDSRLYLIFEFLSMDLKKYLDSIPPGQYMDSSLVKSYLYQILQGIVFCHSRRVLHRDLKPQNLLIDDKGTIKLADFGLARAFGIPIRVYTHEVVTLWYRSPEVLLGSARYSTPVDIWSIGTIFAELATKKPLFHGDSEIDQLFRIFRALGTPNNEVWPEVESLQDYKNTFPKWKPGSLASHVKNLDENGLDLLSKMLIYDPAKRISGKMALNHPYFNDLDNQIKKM

[4] = biological target: Serine/threonine-protein kinase 24 (Homo sapiens) (UniProt Q9Y6E0); assay: Inhibition of MST3 Lys2 labeling site harbouring DIKAANVLLSEHGEVK in human A-375 cells at 0.5 uM by KiNativ Profiling analysis relative to control; format: cell-based
Sequence of Serine/threonine-protein kinase 24 (Homo sapiens) (Q9Y6E0 whole entry, looked up): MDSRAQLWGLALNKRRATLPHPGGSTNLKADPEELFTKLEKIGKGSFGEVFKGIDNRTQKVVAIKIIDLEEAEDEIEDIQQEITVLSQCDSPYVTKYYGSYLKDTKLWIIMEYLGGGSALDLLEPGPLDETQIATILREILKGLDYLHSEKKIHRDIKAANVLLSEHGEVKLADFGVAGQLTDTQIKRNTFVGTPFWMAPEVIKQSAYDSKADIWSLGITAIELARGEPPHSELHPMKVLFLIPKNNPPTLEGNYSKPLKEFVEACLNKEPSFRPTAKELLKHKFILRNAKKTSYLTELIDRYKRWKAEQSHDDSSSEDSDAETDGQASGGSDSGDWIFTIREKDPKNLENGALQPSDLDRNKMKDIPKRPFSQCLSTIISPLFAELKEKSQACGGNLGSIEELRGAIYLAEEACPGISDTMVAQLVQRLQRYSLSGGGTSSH

[5] = biological target: Tyrosine-protein kinase Fer (Homo sapiens, UniProt P16591); assay: Inhibition of FER ACT labeling site in human A-375 cells at 0.5 uM by KiNativ Profiling analysis relative to control; format: cell-based
[6] = biological target: T1, Mitogen-activated protein kinase 14; assay: Inhibition of p38 alpha in human A-375 cells at 0.5 uM by KiNativ Profiling analysis relative to control; format: cell-based
[7] = biological target: Serine/threonine-protein kinase 24 (Homo sapiens) (UniProt Q9Y6E0); assay: Inhibition of MST3 Lys2 labeling site harbouring DIKAANVLLSEHGEVK in human A-375 cells at 0.05 uM by KiNativ Profiling analysis relative to control; format: cell-based
[8] = biological target: Calcium/calmodulin-dependent protein kinase type 1 (Homo sapiens) (UniProt Q14012); assay: Inhibition of CaMK1alpha Lys1 labeling site harbouring LVAIKCIAK in human A-375 cells at 5 uM by KiNativ Profiling analysis relative to control; format: cell-based
Summary of the method: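 Intact A375 melanoma cells were treated with compound at 5 or 0.5 μM, then lysed. Lysate kinases were labeled with a lysine-reactive ATP or ADP-biotin probe (KiNativ). Inhibition is read as protection of each kinase labeling site from probe labeling.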

[9] = biological target: Cyclin-dependent kinase 2 (Homo sapiens) (UniProt P24941); assay: Inhibition of CDK2 Lys1 labeling site in human A-375 cells at 0.05 uM by KiNativ Profiling analysis relative to control; format: cell-based
[10] = biological target: Serine/threonine-protein kinase WNK3 (Homo sapiens) (UniProt Q9BYP7); assay: Inhibition of Wnk3 Lys2 labeling site in human A-375 cells at 0.5 uM by KiNativ Profiling analysis relative to control; format: cell-based
Sequence of Serine/threonine-protein kinase WNK3 (Homo sapiens) (Q9BYP7 whole entry, canonical isoform): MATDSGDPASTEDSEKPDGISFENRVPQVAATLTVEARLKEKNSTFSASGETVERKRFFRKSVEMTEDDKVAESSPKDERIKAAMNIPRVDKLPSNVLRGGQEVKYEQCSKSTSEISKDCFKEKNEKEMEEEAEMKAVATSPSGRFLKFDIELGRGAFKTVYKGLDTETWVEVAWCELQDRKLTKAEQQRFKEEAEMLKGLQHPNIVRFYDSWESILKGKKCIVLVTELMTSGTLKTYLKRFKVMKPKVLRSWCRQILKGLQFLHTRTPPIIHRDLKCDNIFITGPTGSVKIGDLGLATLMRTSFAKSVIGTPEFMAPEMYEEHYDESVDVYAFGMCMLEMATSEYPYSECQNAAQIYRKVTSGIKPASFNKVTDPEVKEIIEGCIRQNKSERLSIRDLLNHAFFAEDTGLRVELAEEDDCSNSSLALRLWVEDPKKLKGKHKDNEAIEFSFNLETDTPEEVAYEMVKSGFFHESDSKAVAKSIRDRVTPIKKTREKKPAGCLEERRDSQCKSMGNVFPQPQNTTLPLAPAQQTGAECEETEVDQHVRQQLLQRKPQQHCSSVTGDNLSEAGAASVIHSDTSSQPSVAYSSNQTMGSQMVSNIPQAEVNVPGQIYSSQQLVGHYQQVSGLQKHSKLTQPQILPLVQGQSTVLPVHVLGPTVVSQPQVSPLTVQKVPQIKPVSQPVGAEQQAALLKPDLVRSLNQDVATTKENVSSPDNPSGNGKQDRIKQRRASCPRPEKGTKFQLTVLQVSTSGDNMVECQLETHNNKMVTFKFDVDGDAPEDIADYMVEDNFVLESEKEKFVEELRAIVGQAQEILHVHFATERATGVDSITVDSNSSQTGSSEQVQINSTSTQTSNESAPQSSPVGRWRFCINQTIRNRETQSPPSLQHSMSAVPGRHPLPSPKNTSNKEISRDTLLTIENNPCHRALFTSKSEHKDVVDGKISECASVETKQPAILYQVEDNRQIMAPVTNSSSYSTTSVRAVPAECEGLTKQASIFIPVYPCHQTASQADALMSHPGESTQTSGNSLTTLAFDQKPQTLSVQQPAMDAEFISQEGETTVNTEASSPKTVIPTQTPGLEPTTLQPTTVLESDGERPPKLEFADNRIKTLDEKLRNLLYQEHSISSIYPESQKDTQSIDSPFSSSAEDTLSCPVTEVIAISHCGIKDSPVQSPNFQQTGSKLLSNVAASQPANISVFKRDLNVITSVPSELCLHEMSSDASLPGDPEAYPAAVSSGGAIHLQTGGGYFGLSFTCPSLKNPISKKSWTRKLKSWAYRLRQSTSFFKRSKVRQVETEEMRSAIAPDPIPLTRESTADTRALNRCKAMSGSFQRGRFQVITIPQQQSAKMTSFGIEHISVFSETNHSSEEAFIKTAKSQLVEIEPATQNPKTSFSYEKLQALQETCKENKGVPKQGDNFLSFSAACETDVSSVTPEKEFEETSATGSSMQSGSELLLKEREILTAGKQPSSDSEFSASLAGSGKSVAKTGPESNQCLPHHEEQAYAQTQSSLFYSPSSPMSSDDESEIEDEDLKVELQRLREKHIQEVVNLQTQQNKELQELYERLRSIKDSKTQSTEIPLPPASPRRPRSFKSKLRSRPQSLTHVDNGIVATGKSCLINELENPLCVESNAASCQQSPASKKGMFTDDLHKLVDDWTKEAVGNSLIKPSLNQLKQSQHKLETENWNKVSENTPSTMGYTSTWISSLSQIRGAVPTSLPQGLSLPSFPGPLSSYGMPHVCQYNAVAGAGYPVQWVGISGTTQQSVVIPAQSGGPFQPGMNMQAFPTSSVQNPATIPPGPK

[11] = biological target: Casein kinase I isoform delta (Homo sapiens) (UniProt P48730); assay: Inhibition of CK1delta Lys2 labeling site in human A-375 cells at 0.05 uM by KiNativ Profiling analysis relative to control; format: cell-based
[12] = biological target: Serine/threonine-protein kinase WNK1 (Homo sapiens) (UniProt Q9H4A3); assay: Inhibition of Wnk1 ATP Loop labeling site in human A-375 cells at 0.5 uM by KiNativ Profiling analysis relative to control; format: cell-based
[13] = biological target: Cyclin-dependent kinase 4 (Homo sapiens) (UniProt P11802); assay: Inhibition of CDK4 Lys2 labeling site in human A-375 cells at 0.5 uM by KiNativ Profiling analysis relative to control; format: cell-based
Sequence of Cyclin-dependent kinase 4 (Homo sapiens) (P11802 whole entry): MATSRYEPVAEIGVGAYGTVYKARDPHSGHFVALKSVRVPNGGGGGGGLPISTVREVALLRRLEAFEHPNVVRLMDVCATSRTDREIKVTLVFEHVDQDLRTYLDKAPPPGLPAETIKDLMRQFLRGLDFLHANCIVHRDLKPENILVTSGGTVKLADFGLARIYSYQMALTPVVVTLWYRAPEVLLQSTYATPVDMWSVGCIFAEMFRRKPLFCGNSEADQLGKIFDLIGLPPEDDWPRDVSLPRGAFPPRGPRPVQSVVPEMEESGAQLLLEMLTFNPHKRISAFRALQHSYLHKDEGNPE
Summary of the method: (§1)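 Live A375 melanoma cells were treated with compound at 5 or 0.5 μM. The cells were then lysed, and the lysates were labeled with a lysine-reactive ATP or ADP-biotin acyl probe (KiNativ). Inhibition is the compound's protection of each kinase labeling-site peptide from probe labeling, relative to untreated control.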

[14] = biological target: T2, Kinase suppressor of Ras 2 (Homo sapiens) (UniProt Q6VAB6); assay: Inhibition of KSR2 ACT labeling site in human A-375 cells at 5 uM by KiNativ Profiling analysis relative to control; format: cell-based
T2 sequence (whole entry): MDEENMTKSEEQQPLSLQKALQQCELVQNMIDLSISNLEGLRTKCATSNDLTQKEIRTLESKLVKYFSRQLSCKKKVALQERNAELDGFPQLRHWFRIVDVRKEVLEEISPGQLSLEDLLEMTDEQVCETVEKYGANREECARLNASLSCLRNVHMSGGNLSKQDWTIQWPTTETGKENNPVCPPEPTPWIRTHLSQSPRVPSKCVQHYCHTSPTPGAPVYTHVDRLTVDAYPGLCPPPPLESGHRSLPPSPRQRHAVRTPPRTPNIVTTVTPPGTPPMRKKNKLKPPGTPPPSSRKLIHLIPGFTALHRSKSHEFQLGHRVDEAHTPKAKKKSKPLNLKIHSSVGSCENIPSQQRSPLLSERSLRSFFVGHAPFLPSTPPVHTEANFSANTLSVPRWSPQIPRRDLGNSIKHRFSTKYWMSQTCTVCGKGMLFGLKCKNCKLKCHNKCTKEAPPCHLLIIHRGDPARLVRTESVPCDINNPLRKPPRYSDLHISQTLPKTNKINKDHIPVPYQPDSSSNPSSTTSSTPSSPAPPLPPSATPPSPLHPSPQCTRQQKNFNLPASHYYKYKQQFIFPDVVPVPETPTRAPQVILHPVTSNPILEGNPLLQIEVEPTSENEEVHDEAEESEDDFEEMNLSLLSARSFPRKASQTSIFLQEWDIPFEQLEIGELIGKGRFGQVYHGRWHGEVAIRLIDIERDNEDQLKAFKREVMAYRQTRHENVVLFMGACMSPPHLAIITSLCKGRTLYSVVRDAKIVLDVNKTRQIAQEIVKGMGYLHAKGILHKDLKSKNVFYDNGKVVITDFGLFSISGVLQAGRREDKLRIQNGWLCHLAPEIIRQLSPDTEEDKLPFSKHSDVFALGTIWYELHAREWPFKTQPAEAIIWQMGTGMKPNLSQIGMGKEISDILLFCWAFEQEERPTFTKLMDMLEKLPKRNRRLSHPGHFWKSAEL

[15] = Inhibition of p70S6K ATP Loop labeling site harbouring GGYGKVFQVR in human A-375 cells at 0.05 uM by KiNativ Profiling analysis relative to control; details: condition cancer
[16] = biological target: Proto-oncogene tyrosine-protein kinase Src (Homo sapiens, UniProt P12931); assay: Inhibition of SRC ACT labeling site in human A-375 cells at 0.5 uM by KiNativ Profiling analysis relative to control; format: cell-based
Sequence of Proto-oncogene tyrosine-protein kinase Src (P12931 2-536 limits assumed): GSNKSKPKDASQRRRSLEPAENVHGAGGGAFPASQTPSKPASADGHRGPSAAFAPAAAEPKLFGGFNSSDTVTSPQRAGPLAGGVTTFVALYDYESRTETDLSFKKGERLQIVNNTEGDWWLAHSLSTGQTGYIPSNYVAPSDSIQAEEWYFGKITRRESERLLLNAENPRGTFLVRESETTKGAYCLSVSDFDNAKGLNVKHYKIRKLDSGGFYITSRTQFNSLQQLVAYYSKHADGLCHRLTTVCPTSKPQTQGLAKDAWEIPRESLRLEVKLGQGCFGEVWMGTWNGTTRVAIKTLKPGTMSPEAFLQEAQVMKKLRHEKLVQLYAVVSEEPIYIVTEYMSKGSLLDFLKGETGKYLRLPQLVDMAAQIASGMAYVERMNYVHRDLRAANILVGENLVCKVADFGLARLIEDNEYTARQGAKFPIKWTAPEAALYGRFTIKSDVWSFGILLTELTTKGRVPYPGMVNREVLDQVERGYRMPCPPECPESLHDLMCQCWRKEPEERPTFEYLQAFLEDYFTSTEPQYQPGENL

[17] = biological target: Cyclin-dependent kinase 8 (Homo sapiens) (UniProt P49336); assay: Inhibition of CDK8 Lys2 labeling site in human A-375 cells at 5 uM by KiNativ Profiling analysis relative to control; format: cell-based; summary of the method: as §1
[18] = biological target: Epidermal growth factor receptor (Homo sapiens) (UniProt P00533); assay: Inhibition of EGFR ACT labeling site harbouring LLGAEEKEYHAEGGKVPIK in human A-375 cells at 0.5 uM by KiNativ Profiling analysis relative to control; format: cell-based
Sequence of Epidermal growth factor receptor (Homo sapiens) (P00533 whole entry): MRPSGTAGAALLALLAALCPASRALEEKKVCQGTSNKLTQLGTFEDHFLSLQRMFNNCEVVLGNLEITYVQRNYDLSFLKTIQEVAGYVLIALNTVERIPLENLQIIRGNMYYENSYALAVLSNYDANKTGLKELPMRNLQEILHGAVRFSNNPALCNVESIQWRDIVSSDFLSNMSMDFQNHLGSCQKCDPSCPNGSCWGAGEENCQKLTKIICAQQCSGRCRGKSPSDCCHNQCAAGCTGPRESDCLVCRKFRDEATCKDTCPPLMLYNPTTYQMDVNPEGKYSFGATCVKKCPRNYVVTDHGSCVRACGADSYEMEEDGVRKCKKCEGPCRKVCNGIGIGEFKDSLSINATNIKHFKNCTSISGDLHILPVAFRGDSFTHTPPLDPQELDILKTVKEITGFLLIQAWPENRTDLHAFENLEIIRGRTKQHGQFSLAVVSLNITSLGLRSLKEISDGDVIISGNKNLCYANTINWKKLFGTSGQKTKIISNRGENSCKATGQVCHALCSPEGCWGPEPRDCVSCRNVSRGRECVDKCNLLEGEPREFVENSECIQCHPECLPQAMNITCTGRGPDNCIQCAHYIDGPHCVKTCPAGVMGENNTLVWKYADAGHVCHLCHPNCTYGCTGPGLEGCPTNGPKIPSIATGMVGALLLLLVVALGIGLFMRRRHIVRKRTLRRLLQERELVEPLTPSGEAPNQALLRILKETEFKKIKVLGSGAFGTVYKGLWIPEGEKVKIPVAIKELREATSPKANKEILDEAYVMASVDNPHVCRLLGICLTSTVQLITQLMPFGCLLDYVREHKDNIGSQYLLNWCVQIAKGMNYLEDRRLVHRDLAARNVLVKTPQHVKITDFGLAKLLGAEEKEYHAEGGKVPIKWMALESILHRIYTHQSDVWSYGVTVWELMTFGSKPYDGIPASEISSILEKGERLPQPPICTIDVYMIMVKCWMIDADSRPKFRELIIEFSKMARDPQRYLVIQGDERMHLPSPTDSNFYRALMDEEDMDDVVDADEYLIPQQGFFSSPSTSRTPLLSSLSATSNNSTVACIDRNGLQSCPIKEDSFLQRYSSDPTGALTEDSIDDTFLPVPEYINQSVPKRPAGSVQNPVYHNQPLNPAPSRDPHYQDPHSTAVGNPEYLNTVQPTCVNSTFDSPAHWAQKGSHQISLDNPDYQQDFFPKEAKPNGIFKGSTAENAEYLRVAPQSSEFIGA
Summary of the method: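 Live A375 melanoma cells were treated with compound at 0.5 or 5 μM, then lysed. Lysates were labeled with a lysine-reactive ATP or ADP-biotin probe. The read-out was protection of each kinase probe-labeling site from labeling, relative to control.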

[19] = biological target: Phosphatidylinositol 4,5-bisphosphate 3-kinase catalytic subunit beta isoform (Homo sapiens) (UniProt P42338); assay: Inhibition of PIK3CB ATP labeling site in human A-375 cells at 0.5 uM by KiNativ Profiling analysis relative to control; format: cell-based

T1 sequence (Q16539 whole entry): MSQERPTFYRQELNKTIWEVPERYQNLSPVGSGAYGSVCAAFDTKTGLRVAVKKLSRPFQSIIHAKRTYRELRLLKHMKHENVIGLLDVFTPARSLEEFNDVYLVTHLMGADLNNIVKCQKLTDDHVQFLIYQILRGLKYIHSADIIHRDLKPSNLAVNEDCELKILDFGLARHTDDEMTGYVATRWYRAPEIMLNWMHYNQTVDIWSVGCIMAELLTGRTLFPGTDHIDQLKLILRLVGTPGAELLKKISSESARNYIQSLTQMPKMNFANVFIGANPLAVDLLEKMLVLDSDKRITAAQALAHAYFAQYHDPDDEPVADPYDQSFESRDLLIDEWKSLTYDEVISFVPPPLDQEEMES

In the case of `CNc1cc(Oc2cc(C(=O)Nc3cc(-n4cnc(C)c4)cc(C(F)(F)F)c3)ccc2C)ncn1`, the inhibition [1] is reported as 13.4% and the inhibition [2] is reported as 20%.
Molecule `CCN1CCN(Cc2ccc(NC(=O)c3ccc(C)c(Oc4ccnc5[nH]ccc45)c3)cc2C(F)(F)F)CC1` has an inhibition [3] of -2.9%, an inhibition [4] of 1.6% and an inhibition [5] of 88%. The inhibition [6] was 51.9%, the inhibition [7] was -2.7% and the inhibition [8] was 91.8%. It also gave an inhibition [9] of 16.1%, an inhibition [10] of -3% and an inhibition [11] of -0.7%. The inhibition [12] was 11.4%, the inhibition [13] was 5.7% and the inhibition [14] was 32.1%. It also gave an inhibition at 0.05 µM [15] of 18.9%, an inhibition [16] of 36.5% and an inhibition [17] of 18%. The inhibition [18] was 4.8% and the inhibition [19] was 8.8%.
Molecule `CCN1CCN(Cc2ccc(NC(=O)c3ccc(C)c(/C=C/c4cnc5[nH]ccc5c4OC)c3)cc2C(F)(F)F)CC1` has an inhibition [3] of 6.4%, an inhibition [4] of 0.2% and an inhibition [5] of -10%. The inhibition [6] was 69.2%, the inhibition [7] was 3.2% and the inhibition [8] was 31.9%. It also gave an inhibition [9] of 13.8%, an inhibition [10] of 7.9% and an inhibition [11] of -9.6%. For the same molecule, the inhibition [12] was 15.3%, the inhibition [13] was 9.2% and the inhibition [14] was 12.2%. It also gave an inhibition at 0.05 µM [15] of -14.4%, an inhibition [16] of 72.6% and an inhibition [17] of 16.9%. The inhibition [18] was -0.5% and the inhibition [19] was 37.6%.
Work on `CNc1cc(Oc2cc(C(=O)Nc3cc(N4CCN(C)CC4)cc(C(F)(F)F)c3)ccc2C)ncn1` yielded an inhibition [1] of 27.1% and an inhibition [2] of 11.2%.
